Measurements from ChEMBL document CHEMBL1123206, “5-(Alkylsulfonyl)salicylanilides as potential dental antiplaque agents” (J Med Chem, 1986).
Converted amounts (≈) assume the structure as drawn. The source made the active and inactive calls. No cut-off for these calls is given here.

How the values were obtained:
[1] = test system: Streptococcus mutans; assay: The compound was tested for it's inhibitory activity against Streptococcus mutans; format: functional, organism-based
[2] = test system: Actinomyces viscosus; assay: Minimum inhibitory concentration against Actinomyces viscosus; format: functional
Summary of the method: (§1)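 Tube dilution in trypticase soy broth, threefold dilutions from 1000 to 0.1 μg/mL. Stocks were 1 mg/100 μL in EtOH or Me₂SO. The inoculum was 50 μL of 10⁸ cfu/mL log-phase A. viscosus M100-2000, incubated aerobically at 37 °C. MIC was read visually at 24 h.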

[3] = test system: Actinomyces viscosus; assay: Compound was tested for it's inhibitory activity against Actinomyces viscosus M100-2000; format: functional, organism-based
[4] = test system: Actinomyces viscosus; assay: Maximum percentage inhibition against Actinomyces viscosus M-100-2000 at a concentration of 0.2% w/v
[5] = test system: Streptococcus mutans; assay: Maximum percentage inhibition against Streptococcus mutans at a concentration of 0.2% w/v; format: functional
Summary of the method: (§2)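 Bovine enamel slabs (4 × 8 mm) were autoclaved in PBS pH 7.5, coated with human saliva (1 h, 37 °C), dipped in drug solution at the stated w/v for 2 min, then rinsed. They were incubated 24 h at 37 °C in 1% sucrose-supplemented medium inoculated with the plaque-forming organism. Tooth-adherent, glass-adherent and nonadherent fractions were read by OD540. Water-dipped slabs served as controls. Run in triplicate.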

[6] = Partition coefficient (logD); format: physicochemical; settings: octanol/water
Summary of the method: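 logD calculated at pH 7.2 as log D = log P + log[1/(1 + 10^(pH−pKa))], using the calculated log P and spectroscopic pKa.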

[7] = Dissociation constant of the compound; format: physicochemical
Summary of the method: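 Spectroscopic pKa in 0.01 M phosphate buffers without cosolvent, below 10⁻⁴ M. Only pH values giving >60% ionization were used. The analytical wavelength was the longest λmax at pH 12 (260–370 nm). The value is the average of triplicate determinations.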

[8] = Partition coefficient (logP); format: physicochemical; settings: octanol/water
Summary of the method: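 log P calculated, not measured: 3.27 for salicylanilide plus π of the 4'-substituent plus π of R' (phenolic hydrophobicity substituent constants).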

[9] = test system: Actinomyces viscosus; assay: Compound was tested against Actinomyces viscosus; format: functional
[10] = test system: Actinomyces viscosus; assay: Maximum percentage inhibition against Actinomyces viscosus 6715-13WT at a concentration of 0.1% w/v; format: functional; settings: in the assay text read “M-100-2000” for “6715-13WT”; summary of the method: as §2
[11] = test system: Streptococcus mutans; assay: Maximum percentage inhibition against Streptococcus mutans at a concentration of 0.1% w/v; format: functional; summary of the method: as §2
[12] = test system: Actinomyces viscosus; assay: Minimum inhibitory concentration against Actinomyces viscosus M100-2000; NE is Not Effective; format: functional, organism-based; summary of the method: as §1

Structure (SMILES) | MIC [2] [µg/mL] | logD [6] | pKa [7] | logP [8] | Log 1/MIC [9] | further results
CCCCCCCCCCS(=O)(=O)c1ccc(O)c(C(=O)Nc2ccc([N+](=O)[O-])cc2)c1 | 0.5 (≈ 1.08 µM) |  |  |  |  | IC50 [1]: 190 µM; IC50 [3]: 230 µM; inhibition at 0.2 % strength [4]: 93%; inhibition at 0.2 % strength [5]: 80%
O=C(Nc1ccc(Br)cc1)c1cc(Br)cc(Br)c1O [TRIBROMSALAN] | 0.5 (≈ 1.11 µM) |  |  |  |  | IC50 [1]: 1200 µM; IC50 [3]: 880 µM; inhibition at 0.2 % strength [4]: 53%; inhibition at 0.2 % strength [5]: 46%
CCCCCCCCCCCCS(=O)(=O)c1ccc(O)c(C(=O)Nc2cccc(C(F)(F)F)c2)c1 | 0.1 (≈ 0.195 µM) |  |  |  |  | 
CCCCCCS(=O)(=O)c1ccc(O)c(C(=O)Nc2ccc(Br)cc2)c1 | 5 (≈ 11.4 µM) | 3.2 | 5.2 | 5.2 | 4.94 | 
CCCCCCCCCCCCCCS(=O)(=O)c1ccc(O)c(C(=O)Nc2ccc([N+](=O)[O-])cc2)c1 | 0.5 (≈ 0.964 µM) |  |  |  |  | 
CCCCCCCCCCCCCCS(=O)(=O)c1ccc(O)c(C(=O)Nc2cccc(C(F)(F)F)c2)c1 |  |  |  |  |  | MIC [12]: inactive
CS(=O)(=O)c1ccc(O)c(C(=O)Nc2ccc(C(F)(F)F)cc2)c1 | 1000 (≈ 2780 µM) | 1.48 | 6.2 | 2.52 | 2.56 | 
CS(=O)(=O)c1ccc(O)c(C(=O)Nc2ccccc2)c1 | ≥ 1000 |  |  |  |  | 
CCCCCCCCCCCCCCS(=O)(=O)c1ccc(O)c(C(=O)Nc2ccc(C(F)(F)F)cc2)c1 |  |  |  |  |  | MIC [12]: inactive
CCCCCCCCCCCCS(=O)(=O)c1ccc(O)c(C(=O)Nc2ccc(Br)cc2)c1 | 0.5 (≈ 0.953 µM) | 6.49 | 5.2 | 8.44 | 6.02 | 
CCCCCCCCCCCCS(=O)(=O)c1ccc(O)c(C(=O)Nc2ccc([N+](=O)[O-])cc2)c1 | 0.5 (≈ 1.02 µM) |  |  |  |  | 
CCCCS(=O)(=O)c1ccc(O)c(C(=O)Nc2ccc(C(F)(F)F)cc2)c1 | 20 (≈ 49.8 µM) | 3.1 | 6.2 | 4.14 | 4.31 | 
CCCCCCCCCCS(=O)(=O)c1ccc(O)c(C(=O)Nc2ccc(C(F)(F)F)cc2)c1 | 0.1 (≈ 0.206 µM) | 6.34 | 6.2 | 7.38 | 6.69 | IC50 [1]: 1900 µM; IC50 [3]: 90 µM; inhibition at 0.2 % strength [4]: 95%; inhibition at 0.2 % strength [5]: 76%

Further lines, with some results ahead:

MIC [2] [µg/mL] | logD [6] | pKa [7] | logP [8] | Log 1/MIC [9] | Structure (SMILES) | further results
1 (≈ 2.3 µM) |  |  |  |  | CCCCCCCCS(=O)(=O)c1ccc(O)c(C(=O)Nc2ccc([N+](=O)[O-])cc2)c1 | 
0.5 (≈ 1.03 µM) |  |  |  |  | CCCCCCCCCCS(=O)(=O)c1ccc(O)c(C(=O)Nc2cccc(C(F)(F)F)c2)c1 | inhibition at 0.1 % strength [10]: 83%; IC50 [1]: 2300 µM; IC50 [3]: 680 µM; inhibition at 0.1 % strength [11]: 47%
≥ 1000 |  |  |  |  | CS(=O)(=O)c1ccc(O)c(C(=O)Nc2ccc(Br)cc2)c1 | 
0.5 (≈ 1.09 µM) | 5.26 | 6.2 | 6.3 | 5.96 | CCCCCCCCS(=O)(=O)c1ccc(O)c(C(=O)Nc2ccc(C(F)(F)F)cc2)c1 | 
0.05 (≈ 0.0973 µM) | 7.42 | 6.2 | 8.46 | 7.01 | CCCCCCCCCCCCS(=O)(=O)c1ccc(O)c(C(=O)Nc2ccc(C(F)(F)F)cc2)c1 | 
1000 (≈ 2100 µM) |  |  |  |  | CCCCCCCCCCCCS(=O)(=O)c1ccc(O)c(C(=O)Nc2ccc(OC)cc2)c1 | 
1 (≈ 2.12 µM) |  |  |  |  | CCCCCCCCCCCCS(=O)(=O)c1ccc(O)c(C(=O)Nc2ccc(C#N)cc2)c1 | 
0.5 (≈ 1.01 µM) | 5.36 | 5.2 | 7.36 | 6 | CCCCCCCCCCS(=O)(=O)c1ccc(O)c(C(=O)Nc2ccc(Br)cc2)c1 | 
20 (≈ 48.5 µM) | 2.48 | 5.2 | 4.12 | 4.31 | CCCCS(=O)(=O)c1ccc(O)c(C(=O)Nc2ccc(Br)cc2)c1 | 
5 (≈ 11.6 µM) | 4.18 | 6.2 | 5.22 | 4.94 | CCCCCCS(=O)(=O)c1ccc(O)c(C(=O)Nc2ccc(C(F)(F)F)cc2)c1 | 
